In PMC2215654 (The Journal of General Physiology, 1984):
Where two headings read alike, the source gives them in different places. Blank lines part the entries; values can stand above or below the molecule they belong to.

Key:
[1] = system: red cells (net chloride permeability); experiment: Net KCl flux with valinomycin into low chloride medium, 0C; format: cell-based, human
Summary of the method: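 Nystatin-treated high-Cl cells were washed in 150K, then 10K-Hi. Net K+ efflux was measured at 0°C, 0.1% hematocrit, in 10K-Hi with 1.33% ethanol, started by adding graded valinomycin, with or without 10 uM DIDS. K+ was read by flame photometry and taken as net KCl efflux. PK/PCl came from Goldman-equation fits, with PK linear in valinomycin and PK = 0.5 PRb.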

[2] = system: red cells (valinomycin-induced Rb+ exchange); experiment: 86Rb exchange with valinomycin, 0C; format: cell-based, human
Summary of the method: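 Human red cells washed in 150 mM NaCl, 2 mM KCl, 20 mM HEPES pH 7.4, then loaded 17 h at 37°C (50% hematocrit) with ~5 uCi/ml 86Rb in 5 mM adenosine/chloramphenicol buffer. Efflux ran at 0°C, 0.1% hematocrit, in 48 mM NaCl/112 mM KCl/5 mM HEPES pH 7.2 with 1.33% ethanol. Valinomycin was added last, with or without 10 uM DIDS. Timed samples were centrifuged to give the efflux rate constant.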

[3] = target: T1, human erythrocyte anion exchange protein (band 3) (Homo sapiens, UniProt P02730); format: cell-based; conditions: Table III mean
T1 sequence (P02730 1-911): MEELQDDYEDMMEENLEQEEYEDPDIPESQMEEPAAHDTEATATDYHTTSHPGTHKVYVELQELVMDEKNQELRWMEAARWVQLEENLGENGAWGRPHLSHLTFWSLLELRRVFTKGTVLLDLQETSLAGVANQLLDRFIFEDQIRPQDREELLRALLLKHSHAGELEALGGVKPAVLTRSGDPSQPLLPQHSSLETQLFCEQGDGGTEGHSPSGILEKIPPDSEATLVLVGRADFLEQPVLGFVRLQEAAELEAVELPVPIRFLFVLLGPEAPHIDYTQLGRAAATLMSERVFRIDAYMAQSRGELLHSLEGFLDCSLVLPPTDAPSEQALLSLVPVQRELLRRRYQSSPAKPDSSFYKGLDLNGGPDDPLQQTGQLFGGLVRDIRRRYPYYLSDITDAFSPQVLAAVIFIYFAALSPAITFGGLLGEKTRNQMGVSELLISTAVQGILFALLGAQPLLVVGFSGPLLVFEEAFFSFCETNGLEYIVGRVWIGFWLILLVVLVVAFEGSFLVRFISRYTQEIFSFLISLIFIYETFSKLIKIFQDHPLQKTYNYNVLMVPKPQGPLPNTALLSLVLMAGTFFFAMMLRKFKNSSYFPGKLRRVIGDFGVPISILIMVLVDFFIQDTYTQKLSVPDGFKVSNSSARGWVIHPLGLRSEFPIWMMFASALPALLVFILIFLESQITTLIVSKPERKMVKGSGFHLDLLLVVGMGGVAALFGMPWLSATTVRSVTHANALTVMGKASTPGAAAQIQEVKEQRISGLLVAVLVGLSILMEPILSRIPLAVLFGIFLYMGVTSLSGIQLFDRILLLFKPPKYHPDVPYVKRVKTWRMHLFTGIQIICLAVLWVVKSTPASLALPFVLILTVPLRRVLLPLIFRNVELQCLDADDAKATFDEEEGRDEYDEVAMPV
Summary of the method: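 Washed cells in 60K-Hi (pH 7.2) were pretreated 45 min at 37°C, 10% hematocrit, with 2.5 uM (low pH) or 5 uM (high pH) H2DIDS. They were albumin-washed, nystatin-treated (75 ug/ml, 10 min each in 60K-Hi then 60K-Lo, 0°C) and washed into 60K-Lo at pH 7.2 or 9.0. 36Cl efflux with graded H2DIDS and Cl ratios were measured at 0°C in those media. ID50 came from Dixon-plot x-intercepts.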

[4] = target: T1, human erythrocyte anion exchange protein (band 3); experiment: H2DIDS inhibition of chloride exchange in resealed ghosts with Cli < Clo, 0C; format: cell-based
Summary of the method: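 Washed cells were lysed at 0°C in 3.5 mM acetic acid, 4 mM MgSO4, 1 mM EGTA. Tris/KCl/sodium citrate was added for 10 or 60 mM internal Cl; after 10 min at 0°C, ghosts were resealed 45 min at 37°C. They were washed in 60 mM NaCl, 60 mM Na citrate, 5 mM HEPES, 5 mM glucose, MgSO4, pH 7.2. 36Cl efflux with graded H2DIDS was measured at 0°C; ID50 came from Dixon-plot x-intercepts.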

Structure (SMILES): CC(C)[C@@H]1NC(=O)[C@H](C)OC(=O)[C@@H](C(C)C)NC(=O)[C@@H](C(C)C)OC(=O)[C@H](C(C)C)NC(=O)[C@H](C)OC(=O)[C@@H](C(C)C)NC(=O)[C@@H](C(C)C)OC(=O)[C@H](C(C)C)NC(=O)[C@H](C)OC(=O)[C@@H](C(C)C)NC(=O)[C@@H](C(C)C)OC1=O [valinomycin]
PK/PCl ratio ([1]; 10 uM valinomycin, 10K-Hi medium, assuming PK = 0.5 PRb): 33 | PK/PCl ratio ([1]; valinomycin, other experiments, medium with 150 mM NaCl and 10 mM KCl): > 20 | PRb ([2]; Fig. 7, control cells, 10 uM valinomycin): 0.09134 mmol/kg Hb - min - mM

ID50* (no chloride gradient), mean ([3]; extracellular Cl 60 mM, intracellular Cl ~60 mM, 0C): 0.24 AM | ID50 (chloride gradient induced by increasing pH), mean ([3]; intracellular Cl averaged 14.4 mM, mean Clo/Cli 4.66, 0C): 0.47 AM | ID50/ID50*, mean ([3]; mean Clo/Cli 4.66): 2.00 | ID50* (no chloride gradient), mean ([4]; Table II mean, extracellular Cl 60 mM, intracellular Cl ~60 mM, 0C): 0.15 AM | ID50 (with chloride gradient Clo > Cli), mean ([4]; Table II mean, intracellular Cl averaged 27.8 mM, mean Clo/Cli 2.35, 0C): 0.21 AM | ID50/ID50*, mean ([4]; Table II mean, mean Clo/Cli 2.35): 1.41 | increase in ID50 caused by high pH ([4]; pH 9.0 versus pH 7.2, chloride ratio nearly invariant with pH): 30%
Structure (SMILES): O=S(=O)(O)c1cc(N=C=S)ccc1CCc1ccc(N=C=S)cc1S(=O)(=O)O [H2DIDS, 4,4'-diisothiocyano-1,2-diphenylethane-2,2'-disulfonic acid]

Structure (SMILES): O=S(=O)(O)c1cc(N=C=S)ccc1C=Cc1ccc(N=C=S)cc1S(=O)(=O)O [DIDS, 4,4'-diisothiocyano-stilbene-2,2'-disulfonic acid]
plateau net KCl efflux ([1]; in the presence of 10 uM DIDS, high valinomycin concentrations): greatly reduced | effect on Rb+ exchange ([2]; DIDS 10 uM, valinomycin-induced Rb+ exchange): no significant effect | PRb ([2]; Fig. 7, 10 uM valinomycin with 10 uM DIDS present): 0.09216 mmol/kg Hb - min - mM
